# Measured values as given in ChEMBL document CHEMBL2390927, “Design, synthesis and antimicrobial evaluation of novel benzimidazole type of Fluconazole analogues and their synergistic effects with Chloromycin, Norfloxacin and Fluconazole” (2013).
# How the values were obtained:
# Bacillus subtilis [1] = test: Antibacterial activity against Bacillus subtilis ATCC 21216 after 24 hrs by two-fold serial dilution method; assay type: functional; settings: ATCC 21216, 24 h
# How it was run: (§1)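 MIC taken as the lowest concentration giving complete growth inhibition, by standard two-fold serial dilution in 96-well plates following NCCLS. Stocks in DMSO, diluted in Mueller–Hinton broth. Inoculum adjusted with sterile saline to 1 × 10⁵ CFU. DMSO with inoculum and no drug served as solvent control. Growth read visually and spectrophotometrically, in triplicate.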
# Cyberlindnera jadinii [2] = test: Potentiation of fluconazole-induced antifungal activity against Candida utilis at 8 times MIC after 24 hrs by two-fold serial dilution method; assay type: functional
# Staphylococcus aureus [3] = test: Potentiation of norfloxacin-induced antibacterial activity against Staphylococcus aureus ATCC 6538 at MIC after 24 hrs by two-fold serial dilution method; assay type: functional
# Bacillus [4] = test: Potentiation of chloromycin-induced antibacterial activity against Bacillus proteus ATCC 13315 at 2 times MIC after 24 hrs by two-fold serial dilution method; assay type: functional
# Candida albicans [5] = test: Potentiation of fluconazole-induced antifungal activity against Candida albicans ATCC 76615 at 4 times MIC after 24 hrs by two-fold serial dilution method; assay type: functional
# Pseudomonas aeruginosa [6] = test: Antibacterial activity against Pseudomonas aeruginosa ATCC 27853 after 24 hrs by two-fold serial dilution method; assay type: functional; settings: ATCC 27853, 24 h; how it was run: as §1
# Candida albicans [7] = test: Antifungal activity against Candida albicans ATCC 76615 after 24 hrs by two-fold serial dilution method; assay type: functional; settings: ATCC 76615, 24 h
# How it was run: (§2)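 Spore suspension in sterile distilled water from one-day-old cultures on Sabouraud agar, final 1–5 × 10³ spore mL⁻¹. Compound stocks diluted in sterile RPMI 1640 as two-fold serial dilutions in microdilution plates. MIC is the lowest concentration completely inhibiting growth. Growth monitored visually and spectrophotometrically, in triplicate.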
# Saccharomyces cerevisiae [8] = test: Potentiation of fluconazole-induced antifungal activity against Saccharomyces cerevisiae at 4 times MIC after 24 hrs by two-fold serial dilution method; assay type: functional
# Cyberlindnera jadinii [9] = test: Antifungal activity against Candida utilis after 24 hrs by two-fold serial dilution method; assay type: functional; settings: Williopsis jadinii; how it was run: as §2
# Aspergillus flavus [10] = test: Potentiation of fluconazole-induced antifungal activity against Aspergillus flavus at 4 times MIC after 24 hrs by two-fold serial dilution method; assay type: functional
# Micrococcus luteus [11] = test: Potentiation of norfloxacin-induced antibacterial activity against Micrococcus luteus ATCC 4698 at 2 times MIC after 24 hrs by two-fold serial dilution method; assay type: functional
# Staphylococcus aureus [12] = test: Antibacterial activity against methicillin-resistant Staphylococcus aureus N315 after 24 hrs by two-fold serial dilution method; assay type: functional; settings: N315, 24 h
# Bacillus [13] = test: Antibacterial activity against Bacillus proteus ATCC 13315 after 24 hrs by two-fold serial dilution method; assay type: functional; settings: ATCC 13315, 24 h; how it was run: as §1
# Micrococcus luteus [14] = test: Antibacterial activity against Micrococcus luteus ATCC 4698 after 24 hrs by two-fold serial dilution method; assay type: functional; settings: ATCC 4698, 24 h; how it was run: as §1
# Aspergillus flavus [15] = test: Antifungal activity against Aspergillus flavus after 24 hrs by two-fold serial dilution method; assay type: functional; how it was run: as §2
# Escherichia coli [16] = test: Potentiation of chloromycin-induced antibacterial activity against Escherichia coli JM109 at MIC after 24 hrs by two-fold serial dilution method; assay type: functional
# Pseudomonas aeruginosa [17] = test: Potentiation of chloromycin-induced antibacterial activity against Pseudomonas aeruginosa ATCC 27853 at 2 times MIC after 24 hrs by two-fold serial dilution method; assay type: functional
# Saccharomyces cerevisiae [18] = test: Antifungal activity against Saccharomyces cerevisiae after 24 hrs by two-fold serial dilution method; assay type: functional; how it was run: as §2
# Bacillus subtilis [19] = test: Potentiation of norfloxacin-induced antibacterial activity against Bacillus subtilis ATCC 21216 at 2 times MIC after 24 hrs by two-fold serial dilution method; assay type: functional
# Salmonella typhi [20] = test: Antibacterial activity against Bacillus typhi after 24 hrs by two-fold serial dilution method; assay type: functional, Salmonella enterica subsp. enterica serovar Typhi; settings: Salmonella enterica
# How it was run: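 Two-fold serial dilution in 96-well plates following NCCLS; compounds dissolved in DMSO as stocks, then diluted in Mueller-Hinton broth; bacterial suspension adjusted with sterile saline to 1 × 10⁵ CFU; MIC taken as lowest concentration completely inhibiting growth, monitored visually and spectrophotometrically; DMSO-plus-inoculum well as solvent control; triplicate.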
# Bacillus subtilis [21] = test: Potentiation of chloromycin-induced antibacterial activity against Bacillus subtilis ATCC 21216 at 4 times MIC after 24 hrs by two-fold serial dilution method; assay type: functional
# Escherichia coli [22] = test: Antibacterial activity against Escherichia coli JM109 after 24 hrs by two-fold serial dilution method; assay type: functional; settings: JM109, 24 h
# Micrococcus luteus [23] = test: Potentiation of chloromycin-induced antibacterial activity against Micrococcus luteus ATCC 4698 at 2 times MIC after 24 hrs by two-fold serial dilution method; assay type: functional
# Pseudomonas aeruginosa [24] = test: Potentiation of norfloxacin-induced antibacterial activity against Pseudomonas aeruginosa ATCC 27853 at 2 times MIC after 24 hrs by two-fold serial dilution method; assay type: functional
# Staphylococcus aureus [25] = test: Antibacterial activity against Staphylococcus aureus ATCC 6538 after 24 hrs by two-fold serial dilution method; assay type: functional; settings: ATCC 6538, 24 h
# Salmonella typhi [26] = test: Potentiation of chloromycin-induced antibacterial activity against Bacillus typhi at 4 times MIC after 24 hrs by two-fold serial dilution method; assay type: functional, Salmonella enterica subsp. enterica serovar Typhi
# Candida [27] = test: Antifungal activity against Candida mycoderma after 24 hrs by two-fold serial dilution method; assay type: functional; how it was run: as §2
# Salmonella typhi [28] = test: Potentiation of norfloxacin-induced antibacterial activity against Bacillus typhi at 4 times MIC after 24 hrs by two-fold serial dilution method; assay type: functional, Salmonella enterica subsp. enterica serovar Typhi
# Bacillus [29] = test: Potentiation of norfloxacin-induced antibacterial activity against Bacillus proteus ATCC 13315 at 2 times MIC after 24 hrs by two-fold serial dilution method; assay type: functional
# Staphylococcus aureus [30] = test: Potentiation of chloromycin-induced antibacterial activity against Staphylococcus aureus ATCC 6538 at MIC after 24 hrs by two-fold serial dilution method; assay type: functional
# Escherichia coli [31] = test: Potentiation of norfloxacin-induced antibacterial activity against Escherichia coli JM109 at 2 times MIC after 24 hrs by two-fold serial dilution method; assay type: functional
# Candida [32] = test: Potentiation of fluconazole-induced antifungal activity against Candida mycoderma at 4 times MIC after 24 hrs by two-fold serial dilution method; assay type: functional
# Pseudomonas aeruginosa [33] = test: Ratio of chloromycin MIC to compound MIC for Pseudomonas aeruginosa ATCC 27853; assay type: functional
# Saccharomyces cerevisiae [34] = test: Ratio of fluconazole MIC to compound MIC for Saccharomyces cerevisiae; assay type: functional
# Escherichia coli [35] = test: Ratio of chloromycin MIC to compound MIC for Escherichia coli JM109; assay type: functional
# Staphylococcus aureus [36] = test: Ratio of norfloxacin MIC to compound MIC for Staphylococcus aureus ATCC 6538; assay type: functional
# Staphylococcus aureus [37] = test: Ratio of chloromycin MIC to compound MIC for Staphylococcus aureus ATCC 6538; assay type: functional
# Candida [38] = test: Ratio of fluconazole MIC to compound MIC for Candida mycoderma; assay type: functional
# Micrococcus luteus [39] = test: Potentiation of norfloxacin-induced antibacterial activity against Micrococcus luteus ATCC 4698 at MIC after 24 hrs by two-fold serial dilution method; assay type: functional
# Escherichia coli [40] = test: Potentiation of chloromycin-induced antibacterial activity against Escherichia coli JM109 at 8 times MIC after 24 hrs by two-fold serial dilution method; assay type: functional
# Saccharomyces cerevisiae [41] = test: Potentiation of fluconazole-induced antifungal activity against Saccharomyces cerevisiae at 2 times MIC after 24 hrs by two-fold serial dilution method; assay type: functional
# Candida [42] = test: Potentiation of fluconazole-induced antifungal activity against Candida mycoderma at 2 times MIC after 24 hrs by two-fold serial dilution method; assay type: functional
# Bacillus [43] = test: Potentiation of chloromycin-induced antibacterial activity against Bacillus proteus ATCC 13315 at 4 times MIC after 24 hrs by two-fold serial dilution method; assay type: functional
# Aspergillus flavus [44] = test: Potentiation of fluconazole-induced antifungal activity against Aspergillus flavus at 2 times MIC after 24 hrs by two-fold serial dilution method; assay type: functional
# Candida albicans [45] = test: Potentiation of fluconazole-induced antifungal activity against Candida albicans ATCC 76615 at MIC after 24 hrs by two-fold serial dilution method; assay type: functional
# Pseudomonas aeruginosa [46] = test: Potentiation of chloromycin-induced antibacterial activity against Pseudomonas aeruginosa ATCC 27853 at 4 times MIC after 24 hrs by two-fold serial dilution method; assay type: functional
# Bacillus subtilis [47] = test: Potentiation of chloromycin-induced antibacterial activity against Bacillus subtilis ATCC 21216 at 2 times MIC after 24 hrs by two-fold serial dilution method; assay type: functional
# Bacillus subtilis [48] = test: Potentiation of norfloxacin-induced antibacterial activity against Bacillus subtilis ATCC 21216 at MIC after 24 hrs by two-fold serial dilution method; assay type: functional
# Escherichia coli [49] = test: Potentiation of norfloxacin-induced antibacterial activity against Escherichia coli JM109 at 4 times MIC after 24 hrs by two-fold serial dilution method; assay type: functional
# Cyberlindnera jadinii [50] = test: Potentiation of fluconazole-induced antifungal activity against Candida utilis at 4 times MIC after 24 hrs by two-fold serial dilution method; assay type: functional
SMILES,MIC (Bacillus subtilis [1]) [mg/L],fractional inhibitory concentration index (FICI) (Staphylococcus aureus [3]),MIC (Pseudomonas aeruginosa [6]) [mg/L],MIC (Candida albicans [7]) [mg/L],MIC (Cyberlindnera jadinii [9]) [mg/L],MIC (Staphylococcus aureus [12]) [mg/L],MIC (Bacillus [13]) [mg/L],MIC (Micrococcus luteus [14]) [mg/L],MIC (Aspergillus flavus [15]) [mg/L],MIC (Saccharomyces cerevisiae [18]) [mg/L],MIC (Salmonella typhi [20]) [mg/L],MIC (Escherichia coli [22]) [mg/L],fractional inhibitory concentration index (FICI) (Micrococcus luteus [23]),fractional inhibitory concentration index (FICI) (Pseudomonas aeruginosa [24]),MIC (Staphylococcus aureus [25]) [mg/L],MIC (Candida [27]) [mg/L],fractional inhibitory concentration index (FICI) (Bacillus [29]),further results
Fc1ccc(CN(Cc2nc3ccccc3[nH]2)c2cc(C(F)(F)F)cc(C(F)(F)F)c2)c(F)c1,16,0.25,16,16,32,32,16,8,16,16,32,16,0.5,0.375,8,32,0.25,fractional inhibitory concentration index (FICI) (Cyberlindnera jadinii [2]): 0.5; fractional inhibitory concentration index (FICI) (Bacillus [4]): 0.25; fractional inhibitory concentration index (FICI) (Candida albicans [5]): 0.25; fractional inhibitory concentration index (FICI) (Saccharomyces cerevisiae [8]): 0.375; fractional inhibitory concentration index (FICI) (Aspergillus flavus [10]): 0.375; fractional inhibitory concentration index (FICI) (Micrococcus luteus [11]): 0.375; fractional inhibitory concentration index (FICI) (Escherichia coli [16]): 0.25; fractional inhibitory concentration index (FICI) (Pseudomonas aeruginosa [17]): 0.25; fractional inhibitory concentration index (FICI) (Bacillus subtilis [19]): 0.25; fractional inhibitory concentration index (FICI) (Bacillus subtilis [21]): 0.375; fractional inhibitory concentration index (FICI) (Salmonella typhi [26]): 0.25; fractional inhibitory concentration index (FICI) (Salmonella typhi [28]): 0.25; fractional inhibitory concentration index (FICI) (Staphylococcus aureus [30]): 0.25; fractional inhibitory concentration index (FICI) (Escherichia coli [31]): 0.375; fractional inhibitory concentration index (FICI) (Candida [32]): 0.25
FC(F)(F)c1cccc(NCc2nc3ccccc3[nH]2)c1,32,,64,32,32,16,16,32,16,32,32,32,,,16,16,,
FC(F)(F)c1cc(NCc2nc3ccccc3[nH]2)cc(C(F)(F)F)c1,4,,4,2,8,16,2,8,8,2,2,2,,,2,2,,Ratio (Pseudomonas aeruginosa [33]): 4; Ratio (Saccharomyces cerevisiae [34]): 8; Ratio (Escherichia coli [35]): 8; Ratio (Staphylococcus aureus [36]): 4; Ratio (Staphylococcus aureus [37]): 4; Ratio (Candida [38]): 2
Cl.Cl.Fc1ccc(CN(Cc2nc3ccccc3[nH]2)c2cc(C(F)(F)F)cc(C(F)(F)F)c2)c(F)c1,8,0.25,16,8,16,16,16,8,8,8,16,32,0.375,0.25,8,16,0.25,fractional inhibitory concentration index (FICI) (Micrococcus luteus [39]): 0.25; fractional inhibitory concentration index (FICI) (Escherichia coli [40]): 0.375; fractional inhibitory concentration index (FICI) (Saccharomyces cerevisiae [41]): 0.375; fractional inhibitory concentration index (FICI) (Candida [42]): 0.25; fractional inhibitory concentration index (FICI) (Bacillus [43]): 0.375; fractional inhibitory concentration index (FICI) (Aspergillus flavus [44]): 0.375; fractional inhibitory concentration index (FICI) (Candida albicans [45]): 0.375; fractional inhibitory concentration index (FICI) (Pseudomonas aeruginosa [46]): 0.375; fractional inhibitory concentration index (FICI) (Bacillus subtilis [47]): 0.5; fractional inhibitory concentration index (FICI) (Bacillus subtilis [48]): 0.25; fractional inhibitory concentration index (FICI) (Escherichia coli [49]): 0.375; fractional inhibitory concentration index (FICI) (Cyberlindnera jadinii [50]): 0.375
